Consider one molecule from article PMC10694493 (Cell Reports Methods, 2023).

The series in a line: B2LiVe 1D-1H amide-selective NMR, solution-to-membrane partitioning. The series is classed as binding. Particulars: POPC:POPG 9:1 LUV; 3 μM protein; pH 4.2. In outline:
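Test protein held constant while POPC:POPG 9:1 LUV (reverse-phase evaporation, 40 mM stock, extruded through 1.2 μm filters) are titrated from 0 to 2 mM. Buffer: 20 mM HEPES-Na, 20 mM NaCl, 5% D2O, 25°C. 1D amide-selective HET-SOFAST 1H spectra at 800 MHz, PC9 120° pulse centred at 9.5 ppm. Fraction in solution is taken from the amide integral after subtracting the highest-lipid vesicle spectrum.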

B1: apo-Mb: apo-myoglobin, 16.9 kDa amphitropic protein, Sigma-Aldrich (protein, UniProt P68082 2-154, looked up)
Myoglobin: GLSDGEWQQVLNVWGKVEADIAGHGQEVLIRLFTGHPETLEKFDKFKHLKTEAEMKASEDLKKHGTVVLTALGGILKKKGHHEAELKPLAQSHATKHKIPIKYLEFISDAIIHVLHSKHPGDFGADAQGAMTKALELFRNDIAAKYKELGFQG
modifications: heme-free
Turning to B1, the “NMR signal remaining at the highest lipid concentration” value is “completely disappears”.
